Reference: article PMC3791465 (Nature Communications, 2013)

Key:
[1] = system: ERα / PHB2 chromatin-remodelling complexes; assay: Co-immunoprecipitation of chromatin-remodelling complexes in nuclear fractions; type: cell-based, human; conditions: MCF-7 and KPL-3C cells, 24 h, E2 present
In short: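 Lysed in 0.1% NP-40 buffer, precleared with normal IgG/Protein G Sepharose 3 h at 4 °C, then incubated with anti-ERα or anti-PHB2 (5 μg) 12 h at 4 °C. Complexes captured on Protein G 1 h, washed three times, resolved by SDS–PAGE and immunoblotted.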

Akt (S473) = assay: Immunoblot of Akt; type: cell-based, human; conditions: MCF-7 and KPL-3C cells, E2-stimulated
In short: (§1)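 Blots were run on nitrocellulose, blocked in 4% BlockAce for 1 h, probed with HRP secondary for 1 h and developed by ECL. Phospho-levels were quantified by densitometry. Representative of four independent experiments.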

p42/44 MAPK (T202/Y204) = assay: Immunoblot of p42/44 MAPK; type: cell-based, human; conditions: MCF-7 and KPL-3C cells, E2-stimulated
In short: as §1

[2] = system: ERα (S104/S106, S118, S167, S305 and Y537); assay: Immunoblot of ERα phosphorylation; type: cell-based, human; conditions: MCF-7 and KPL-3C cells, at least 24 h
In short: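 Blots were on nitrocellulose with HRP secondary and ECL detection. Site-specific ERα phosphorylation was quantified by densitometry and expressed as fold over untreated cells at 0 h. Mean±s.e.m.; experiments were run more than three times in triplicate.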

MCF-7 cells = assay: Cell cycle assay by flow cytometry, MCF-7; type: cell-based, human; conditions: MCF-7, 24 h
[3] = system: MCF-7 xenograft in BALB/c nude mice; assay: MCF-7 orthotopic xenograft tumour growth; type: in vivo, mouse; conditions: daily 6 μg per day E2, MCF-7
BIG3 expression = BIG3 expression in MCF-7 cells; type: cell-based, human
[4] = system: ERE motif within intron 1 of the BIG3 gene; assay: Luciferase assay, intronic ERE of BIG3; type: cell-based, human; conditions: MCF-7
[5] = system: ERE within intron 1 of the BIG3 gene; assay: ChIP on intronic ERE of BIG3; type: cell-based, human; conditions: MCF-7
[6] = system: Akt, p42/44 MAPK and ERα phosphorylation; assay: Immunoblot of phosphorylation in TAM-R MCF-7 and T47D cells; type: cell-based, human; conditions: tamoxifen alone or tamoxifen and E2
In short: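 Proteins separated, blotted to nitrocellulose, blocked 1 h, probed, then HRP secondary 1 h and ECL. Akt, p42/44 MAPK and ERα phosphorylation quantified by densitometry; experiments repeated more than three times in triplicate.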

Row | SRC-1 binding/recruitment to ERα [1] | luciferase activity, intronic ERE from BIG3 [4] | SMILES | Akt (S473) phosphorylation (Akt (S473)) | p42/44 MAPK (T202/Y204) phosphorylation (p42/44 MAPK (T202/Y204)) | ERα phosphorylation at five sites [2] | apoptotic (sub-G1) cell population (MCF-7 cells) | cell cycle distribution (MCF-7 cells) | E2-induced tumour growth by E2 alone [3] | BIG3 expression after E2 (BIG3 expression) | recruitment to intronic ERE of BIG3 [5] | phosphorylation of Akt, p42/44 MAPK and ERα in TAM-R cells [6] | BIG3 expression after tamoxifen (BIG3 expression; real-time PCR and immunoblot)
1 | recruited SRC-1 to ERα | robust luciferase activity | C[C@]12CC[C@@H]3c4ccc(O)cc4CC[C@H]3[C@@H]1CC[C@@H]2O [E2, 17-estradiol] | clearly increased in a time-dependent manner | clearly increased in a time-dependent manner | clearly increased in response to E2 stimulation | 0.17% | population of cells in the G2/M phase increased | induced time-dependent growth of KPL-3C and MCF-7 tumours | significantly upregulated in MCF-7 cells in a time-dependent manner | recruitment of ERα and the co-activator SRC-1 was observed |  | 
2 |  |  | CC/C(=C(\c1ccccc1)c1ccc(OCCN(C)C)cc1)c1ccccc1 [tamoxifen] |  |  |  | 0.91% | population in the G1 phase increased |  |  |  | enhanced in response to tamoxifen alone | significant reduction in BIG3 expression at both the transcriptional and protein levels in a dose-dependent manner
